Results from ChEMBL document CHEMBL1641443, “Design, synthesis and biological evaluation of small molecule inhibitors of CD4-gp120 binding based on virtual screening” (Bioorg Med Chem, 2011).

What was measured:
[1] = target: Envelope glycoprotein gp160 (Human immunodeficiency virus type 1 group M subtype B (isolate YU-2)(HIV-1), UniProt P35961); assay: Binding affinity to HIV1 YU2 gp120 by isothermal titration calorimetry assay; parameters: species or system Human immunodeficiency virus type 1 (isolate YU2)
Procedure, shortened: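 ITC at 25 °C. Cell held gp120 at about 2 μM in PBS pH 7.4 with 2% DMSO. Heat per injection taken from the integrated signal. Kd from a single run unless noted otherwise.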

[2] = test system: Human immunodeficiency virus 1; assay: Antiviral activity against recombinant HIV1 YU2 in Cf2Th-CCR5 cells assessed as viral infectivity by luciferase assasy relative to JRC-II-191; assay type: functional, isolate YU2

Structure (SMILES)	Kd ([1]; read-out: Kd)	fold change (FC) [2]	Kd [1]
CCCN1CCCC(NC(=O)C(=O)Nc2ccc(Cl)c(F)c2)C1 (configuration not stated)	3.3 µM	0.5	–
CC1(C)CC(NC(=O)C(=O)Nc2ccc(Cl)c(F)c2)CC(C)(C)N1	–	1	–
CC1(C)CC(CNC(=O)C(=O)Nc2ccc(Cl)c(F)c2)CC(C)(C)N1	2.2 µM	0.09	–
CC1(C)CC(NC(=O)CC(=O)Nc2ccc(Br)cc2)CC(C)(C)N1	–	0	–
CC1(C)CC(NC(=O)CCC(=O)Nc2ccc(Br)cc2)CC(C)(C)N1	–	0	–
CN(C(=O)C(=O)NC1CC(C)(C)NC(C)(C)C1)c1ccc(Cl)cc1	–	0	–
CN(C(=O)C(=O)Nc1ccc(Cl)c(F)c1)C1CC(C)(C)NC(C)(C)C1	–	0	–
CC1(C)CC(NCC(=O)Nc2ccc(Cl)c(F)c2)CC(C)(C)N1	–	0	–
CN1CCC(NC(=O)C(=O)Nc2ccc(Cl)c(F)c2)CC1	9.4 µM	0.1	–
CCCN1CCC(NC(=O)C(=O)Nc2ccc(Cl)c(F)c2)CC1	4.2 µM	0.2	–
CC(C)N1CCC(NC(=O)C(=O)Nc2ccc(Cl)c(F)c2)CC1	1.9 µM	0	–
CC(C)(C)OC(=O)N1CCC(NC(=O)C(=O)Nc2ccc(Cl)c(F)c2)CC1	–	0	–
O=C(Nc1ccc(Cl)c(F)c1)C(=O)NC1CCN(C(=O)c2ccccc2)CC1	–	0	–
O=C(NCC1CCNCC1)C(=O)Nc1ccc(Cl)c(F)c1	3 µM	0	–
CN1CCC(CNC(=O)C(=O)Nc2ccc(Cl)c(F)c2)CC1	4.3 µM	0.3	–
CCN1CCC(CNC(=O)C(=O)Nc2ccc(Cl)c(F)c2)CC1	–	0.2	–
CC1(C)CC(NC(=O)C(=O)Nc2ccc(Cl)c(F)c2)CC(C)(C)C1	–	0.1	Not Active
CC1(C)C2CCC1(C)C(NC(=O)C(=O)Nc1ccc(Cl)c(F)c1)C2 (configuration not stated)	–	0	Not Active
CC1(C)CC(NC(=O)C(=O)Nc2ccc(Cl)c(F)c2)CC(C)(C)O1	1 µM	0	–
CC1(C)CC(NC(=O)C(=O)Nc2ccc(Cl)c(F)c2)CC(C)(C)[N+]1(C)[O-] (configuration not stated)	–	0.23	–
CN1CCCC(NC(=O)C(=O)Nc2ccc(Cl)c(F)c2)C1 (configuration not stated)	4.2 µM	0.7	–
CN1CCCC(CNC(=O)C(=O)Nc2ccc(Cl)c(F)c2)C1 (configuration not stated)	2.5 µM	0.3	–

Structure (SMILES)	Kd ([1]; read-out: Kd)	fold change (FC) [2]	Kd [1]
CN1CCCC(ONC(=O)C(=O)Nc2ccc(Cl)c(F)c2)C1 (configuration not stated)	–	0	–
CC(C)N1CCCCC1CCNC(=O)C(=O)Nc1ccc(Cl)c(F)c1 (configuration not stated)	2.3 µM	0	–
CC1CCCCN1C(C)CNC(=O)C(=O)Nc1ccc(Cl)c(F)c1 (configuration not stated)	–	0	–
CC1CN(CCNC(=O)C(=O)Nc2ccc(Cl)c(F)c2)CC(C)O1 (configuration not stated)	–	0	–
CC(C)(CNC(=O)C(=O)Nc1ccc(Cl)c(F)c1)N1CCOCC1	–	0	–
CN1CCC(CNC(=O)C(=O)Nc2ccc(Cl)c(F)c2)(N(C)C)CC1	–	0.1	–
Cc1n[nH]c(C)c1CNC(=O)C(=O)Nc1ccc(Cl)c(F)c1	4 µM	0.1	–
CCn1ncnc1C(C)NC(=O)C(=O)Nc1ccc(Cl)c(F)c1 (configuration not stated)	–	0	–
CCc1n[nH]c(NC(=O)C(=O)Nc2ccc(Cl)c(F)c2)c1CC	–	0	–
O=C(NCc1n[nH]c2c1CCCCC2)C(=O)Nc1ccc(Cl)c(F)c1	–	0.1	–
O=C(Nc1ccc(Cl)c(F)c1)C(=O)Nc1cnn2c1NCCC2	–	0	–
O=C(Nc1ccc(Cl)c(F)c1)C(=O)NC1CCc2[nH]ncc2C1 (configuration not stated)	–	0	Not Active
O=C(Nc1ccc(Cl)c(F)c1)C(=O)Nc1cccc2[nH]ncc12	–	0	–
Cn1ccnc1C(O)(CCNC(=O)C(=O)Nc1ccc(Cl)c(F)c1)C(F)(F)F (configuration not stated)	–	0	–
O=C(NC[C@@]12CCC[C@@H]1CNC2)C(=O)Nc1ccc(Cl)c(F)c1	3.1 µM	0	–
O=C(NCC1NCCc2ccccc21)C(=O)Nc1ccc(Cl)c(F)c1 (configuration not stated)	1.2 µM	0.6	–
CCN1CCCC1CNC(=O)C(=O)Nc1ccc(Cl)c(F)c1 (configuration not stated)	2.1 µM	0	–
O=C(Nc1ccc(Cl)c(F)c1)C(=O)N[C@@H]1CCN(Cc2ccccc2)C1	–	0	Not Active
O=C(Nc1ccc(Cl)c(F)c1)C(=O)NC1CCNC2(CCC2)C1 (configuration not stated)	0.6 µM	2.6	–
C[C@@H]1CCC[C@H](C)N1CCNC(=O)C(=O)Nc1ccc(Cl)c(F)c1	1.6 µM	0.2	–
O=C(NCC1CCCN(CCO)C1)C(=O)Nc1ccc(Cl)c(F)c1 (configuration not stated)	3.2 µM	0	–
CC1(C)O[C@@H](CN)[C@H](CNC(=O)C(=O)Nc2ccc(Cl)c(F)c2)O1	2.6 µM	1.5	–
